Assay results: ChEMBL document CHEMBL1125490, “3'-Spiro nucleosides, a new class of specific human immunodeficiency virus type 1 inhibitors: synthesis and antiviral activity of [2'-5'-bis-O-(tert-butyldimethylsilyl)-beta-D-xylo- and -ribofuranose]-3'-spiro-5"-[4"-amino-1",2"-oxathiole 2",2"-dioxide] (TSAO) pyrimidine nucleosides” (J Med Chem, 1992)
Converted amounts (≈) assume the structure as drawn.

Columns and labels:
[1] = test system: Human immunodeficiency virus 1; experiment: Concentration required to inhibit HIV-1 induced cytopathicity in human MT-4 lymphocyte cells.; assay type: functional, organism-based
Summary of the method: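 MT-4 cells at 5 × 10⁵/mL were infected with HIV-1 at 100 CCID₅₀ per mL of cell suspension, then mixed 1:1 with serial dilutions of compound. After 5 days, viable cells were counted by trypan blue staining. EC₅₀ was the concentration giving 50% protection against virus-induced loss of viable cells. Values are means of at least three to five independent experiments.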

MT4 [2] = experiment: Concentration required to reduce human MT-4 cell viability by 50%.; assay type: functional
Summary of the method: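 Mock-infected MT-4 cells were cultured 5 days with serial dilutions of compound, and viable cells were counted by trypan blue staining. CC₅₀ was the concentration reducing viable cell number by 50%. Values are means of at least three to five independent experiments.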

MT4 [3] = experiment: Ratio of effective concentration to that of cytotoxic concentration against HIV-1 induced cytopathogenicity in MT-4 cells; assay type: functional
[4] = Human immunodeficiency virus 1, Lymphocyte, read-out: EC50
[5] = Homo sapiens, MT4, read-out: CC50

Row | SMILES | EC50 [1, 4] [µg/mL] | CC50 (MT4 [2]; [5]) [µg/mL] | Selectivity index (MT4 [3]) | EC50 ([1]; lymphocyte) [µg/mL] | CC50 (MT4 [2]) [µg/mL]
1 | Cc1cn([C@@H]2O[C@H](CO[Si](C)(C)C(C)(C)C)[C@@]3(OS(=O)(=O)C=C3N)[C@H]2O[Si](C)(C)C(C)(C)C)c(=O)[nH]c1=O | 0.034 (≈ 0.0576 µM) | 7.7 (≈ 13.1 µM) | – | – | –
2 | Cc1cn([C@@H]2O[C@H](CO[Si](C)(C)C(C)(C)C)[C@]3(OS(=O)(=O)C=C3N)[C@H]2O[Si](C)(C)C(C)(C)C)c(=O)[nH]c1=O | > 4 | 18 (≈ 30.5 µM) | <4.5 | – | –
3 | Cc1cn([C@@H]2O[C@H](CO[Si](C)(C)C(C)(C)C)[C@@](C#N)(OS(C)(=O)=O)[C@H]2O[Si](C)(C)C(C)(C)C)c(=O)[nH]c1=O | > 1.6 | 4.3 (≈ 7.29 µM) | <2.7 | – | –
4 | NC1=CS(=O)(=O)O[C@]12[C@@H](CO)O[C@@H](n1ccc(=O)[nH]c1=O)[C@@H]2O | > 80 | 320 (≈ 921 µM) | <4 | – | –
5 | Cc1cn([C@H]2C[C@]3(OS(=O)(=O)C=C3N)[C@@H](CO[Si](C)(C)C(C)(C)C)O2)c(=O)[nH]c1=O | > 0.8 | 1.5 (≈ 3.26 µM) | <1.9 | – | –
6 | Cc1cn([C@@H]2O[C@H](CO[Si](C)(C)C(C)(C)C)[C@@]3(OS(=O)(=O)C=C3N)[C@H]2O)c(=O)[nH]c1=O | > 20 | 45 (≈ 94.6 µM) | <2.2 | – | –
7 | CC(C)(C)[Si](C)(C)O[C@H]1[C@H](n2ccc(=O)[nH]c2=O)O[C@H](CO)[C@]12OS(=O)(=O)C=C2N | > 100 | 221 (≈ 479 µM) | <2 | – | –
8 | Cc1cn([C@@H]2O[C@H](CO)[C@@]3(OS(=O)(=O)C=C3N)[C@H]2O[Si](C)(C)C(C)(C)C)c(=O)[nH]c1=O | > 40 | 106 (≈ 223 µM) | <2.6 | – | –
9 | CC(=O)Nc1ccn([C@@H]2O[C@H](CO[Si](C)(C)C(C)(C)C)[C@]3(OS(=O)(=O)C=C3N)[C@H]2O[Si](C)(C)C(C)(C)C)c(=O)n1 | > 4 | 7.1 (≈ 11.5 µM) | <1.8 | – | –
10 | Cc1cn([C@@H]2O[C@H](CO)[C@@]3(OS(=O)(=O)C=C3N)[C@H]2O)c(=O)[nH]c1=O | > 100 | > 100 | – | – | –
11 | CC(=O)Nc1ccn([C@@H]2O[C@H](CO[Si](C)(C)C(C)(C)C)[C@@]3(OS(=O)(=O)C=C3N)[C@H]2O[Si](C)(C)C(C)(C)C)c(=O)n1 | 0.097 (≈ 0.157 µM) | 7.5 (≈ 12.2 µM) | 77 | – | –
12 | Cc1cn([C@@H]2O[C@H](CO)[C@]3(OS(=O)(=O)C=C3N)[C@H]2O)c(=O)[nH]c1=O | > 500 | > 500 | <1 | – | –
13 | CC(C)=CCN1Cc2cccc3[nH]c(=S)n(c23)C[C@@H]1C | 0.021 (≈ 0.0731 µM) | > 20 | >952 | – | –
14 | CC(C)(C)[Si](C)(C)OC[C@H]1O[C@@H](n2ccc(=O)[nH]c2=O)[C@H](O[Si](C)(C)C(C)(C)C)C12OS(=O)(=O)C=C2N (stereo in doubt; 11b) | – | – | <2 | > 1.6 | 3.1 (≈ 5.38 µM)
15 | CC(C)(C)[Si](C)(C)OC[C@H]1O[C@@H](n2ccc(=O)[nH]c2=O)[C@H](O[Si](C)(C)C(C)(C)C)C12OS(=O)(=O)C=C2N (stereo in doubt; 12b) | – | – | 73 | 0.114 (≈ 0.198 µM) | 8.3 (≈ 14.4 µM)
16 | Cc1c(Sc2ccccc2)n(COCCO)c(=O)[nH]c1=O [HEPT] | 5.5 (≈ 17.8 µM) | > 200 | >36 | – | –
17 | Cc1ccnc2c1NC(=O)c1cccnc1N2C1CC1 [NEVIRAPINE] | 0.038 (≈ 0.143 µM) | > 20 | >526 | – | –
